Data from ChEMBL document CHEMBL3616442, “Unconventional Knoevenagel-type indoles: Synthesis and cell-based studies for the identification of pro-apoptotic agents” (Eur J Med Chem, 2015).

How the values were obtained:
MT4 = assay: Antiproliferative activity against human MT4 cells after 96 hrs by MTT assay; assay type: functional, cell-based; conditions: MT4, 96 h
In short: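 Exponentially growing MT-4 cells (CD4+ human T-cells carrying integrated HTLV-1 genome), seeded at 1×10^5 cells/mL in RPMI-1640 with 10% FCS and antibiotics. Serial dilutions of compound (DMSO stock 100 mM, diluted in medium), 37 °C, 5% CO₂, 96 h. Viability read by MTT. 50% inhibition versus untreated controls by linear regression. Mean ± SD of three independent determinations.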

CCRF-CEM = assay: Cytotoxicity against human CCRF-CEM cells after 96 hrs by MTT assay; assay type: functional, cell-based
In short: (§1)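 ATCC cell lines, mycoplasma-free by Hoechst staining. Haematological lines in RPMI-1640, solid-tumour and normal fibroblast lines in their own media, all with 10% FCS and antibiotics, at 37 °C in 5% CO₂. Compounds added as serial dilutions from a 100 mM DMSO stock diluted in medium. Viability by MTT after 96 h at 37 °C. Mean ± SD of three independent determinations.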

WIL2-NS = assay: Cytotoxicity against human WIL2-NS cells after 96 hrs by MTT assay; assay type: functional, cell-based; in short: as §1
CCRF-SB = assay: Cytotoxicity against human CCRF-SB cells after 96 hrs by MTT assay; assay type: functional, cell-based; in short: as §1
MRC5 = assay: Cytotoxicity against human MRC5 cells after 96 hrs by MTT assay; assay type: cell-based; conditions: MRC5, 96 h; in short: as §1
[1] = Cytotoxicity against human CRL7065 cells after 96 hrs by MTT assay; assay type: cell-based; conditions: CRL-7065, 96 h; in short: as §1
SK-MEL-28 = assay: Cytotoxicity against human SK-MEL-28 cells after 96 hrs by MTT assay; assay type: functional, cell-based; conditions: SK-MEL-28, 96 h; in short: as §1
[2] = Cytotoxicity against human SKMES1 cells after 96 hrs by MTT assay; assay type: functional, cell-based; conditions: SK-MES-1, 96 h; in short: as §1
DU-145 = assay: Cytotoxicity against human DU145 cells after 96 hrs by MTT assay; assay type: functional, cell-based; conditions: DU-145, 96 h; in short: as §1
HepG2 = assay: Cytotoxicity against human HepG2 cells after 96 hrs by MTT assay; assay type: functional, cell-based; conditions: HepG2, 96 h; in short: as §1
MCF7 = assay: Cytotoxicity against human MCF7 cells after 96 hrs by MTT assay; assay type: functional, cell-based; conditions: MCF7, 96 h; in short: as §1

SMILES	EC50 (MT4) [nM]	EC50 (CCRF-CEM) [nM]	EC50 (WIL2-NS) [nM]	EC50 (CCRF-SB) [nM]	EC50 (MRC5) [µM]	EC50 [1] [µM]	EC50 (SK-MEL-28) [µM]	EC50 [2] [µM]	EC50 (DU-145) [µM]	EC50 (HepG2) [µM]	EC50 (MCF7) [µM]
CCOC(=O)/C(=C/c1c(-c2ccccc2)[nH]c2ccccc12)C(=O)c1ccc([N+](=O)[O-])cc1	1500	1800	2400	2200	> 100	> 100	> 100	19	11	28	40
COc1cccc2c1C(=O)c1c(O)c3c(c(O)c1C2=O)C[C@@](O)(C(=O)CO)C[C@@H]3O[C@H]1C[C@H](N)[C@H](O)[C@H](C)O1 [DOXORUBICIN]	30	20	40	10	0.3	0.9	0.7	0.1	0.2	0.3	0.3
CC(=O)/C(=C/c1c(-c2ccccc2)[nH]c2ccccc12)C(=O)c1ccccc1	2000	8100	12000	11000	> 100	> 100	> 100	> 100	> 100	79	> 100
